# Scp1 inh: blocks human Scp-1 phosphatase activity; 340,000 compounds, 0.88% hits; Q9GZU7; inhibition, % at 20 µM; Recombinant Scp1, phosphopeptide, malachite green phosphate absorbance;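 active means inhibition above about 50% at 20 µM, limit read from the data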;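 further: plate controls were DMSO wells with enzyme for no effect and wells lacking enzyme for full effect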
#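 System: SCP-1 catalytic domain; Reagent: Phospho 17-mer peptide substrate; Doses: one concentration, 20 µM, with 1.0% DMSO; Incubation: 45 min room-temperature reaction, 5 min colour, 30 min stabiliser; Signal: Phosphate-binding colour reagent, absorbance read at 630 nm.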
# LMPTP inh: blocks human LMPTP phosphatase. 360,000 compounds, 0.22% hits. inhibition, % at 20 µM. recombinant LMPTP-A, OMFP fluorogenic substrate, fluorescence intensity;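 active means compounds that cut the enzyme signal by at least half of the control window in the single-dose screen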;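 further: plate controls were DMSO wells with enzyme plus substrate for no effect and substrate without enzyme for full effect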
#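 Buffer or medium: Bis-Tris pH 6.0, DTT, detergent; Assay system: LMPTP-A enzyme; Quantity: 0.625 nM enzyme; Detection: endpoint fluorescence intensity; Times: 50 min dark incubation at room temperature; Controls: substrate-only low control, DMSO enzyme-plus-substrate high control; Doses: single 20 µM dose; Read-out: percent inhibition versus substrate-only and uninhibited controls; Reagent: 400 µM OMFP.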
# DNMT1 block: inhibitors of human DNMT1; P26358; DNMT1 molecular beacon, Hinp1I cleavage, fluorescence; inhibition (reported as % activation of signal), % at 10 µM; 360,000 compounds, 0.83% hits; AID 588458; in the data active means inhibition above about 50%
# SUMO HTRF inh: blocks human SUMOylation mediated by UBC9 | HTRF SUMOylation assay, SAE1/SAE2 + UBC9, in vitro | inhibition, % at 35 µM | 290,000 compounds, 0.36% hits | AID 2006; in the data active means inhibition above about 50%, passing the limit was not always enough
# SUMO1 PPI mod: modulators of human SUMO1-mediated protein-protein interactions | 360,000 compounds, 0.33% hits | P63165 | SUMO1 binding to a labelled peptide, TR-FRET, 1 h | inhibition, % at 20 µM; in the data active means inhibition above about 37%
# STEP inh: blocks human striatal-enriched tyrosine phosphatase; inhibition, % at 20 µM; P54829; recombinant STEP, OMFP fluorogenic substrate, fluorescence; 360,000 compounds, 0.25% hits;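 active means inhibition at 20 µM, scaled per plate between control wells, above about 37%, limit read from the data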;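 further: 0% = DMSO with enzyme and substrate and 100% = substrate only without enzyme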
#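 System: isolated STEP enzyme; schedule: 20 min enzyme reaction at room temperature, protected from light; medium: Bis-Tris buffer pH 6.0, 2.5 mM DTT, 0.005% Tween 20; signal: fluorescence, 480/540 nm; dosing: single compound dose of 20 µM, 1% DMSO final; also added: OMFP substrate, 25 µM final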
# The depositor's hits bear a star; i = inactive; x = no result given; + = active, no number. A selection: hits, their analogues and other compounds. The true share with any hit is near 1.9%.
SMILES,Scp1 inh,LMPTP inh,DNMT1 block,SUMO HTRF inh,SUMO1 PPI mod,STEP inh
Oc1ccccc1/C=N/Nc1cc(N2CCCC2)nc(N2CCCC2)n1,-30,8,58*,14,33,8
Cc1c(N2C(=O)c3ccc4c5c(ccc(c35)C2=O)CC4)c(=O)n(-c2ccccc2)n1C,65*,52*,90*,56*,-5,7
CC12CCC(=O)N1C(C(=O)Nc1ccc(SC(F)F)cc1)CS2 (stereo not drawn),4,-1,0,x,2,0
CCOC(=O)N=Nc1c(O)n(CC(=O)OC)c2ccccc12,5,-2,-1,19,-17,0
O=C(COc1ncnc2sccc12)NC1CCCCC1,1,-2,1,x,5,-2
Cc1onc(-c2ccccc2)c1C(=O)Nc1nnc(-c2ccncc2)s1,-4,1,1,8,13,-2
O=c1[nH]c2cc(Cl)ccc2n1-c1ccccc1,-13,2,1,-4,40*,-7
C=CCn1c(Cc2ccccc2)n[nH]c1=S,-1,-4,1,-6,6,5
Cc1ccc(-c2cc(C(F)F)n3ncc(C(=O)N4CCN(c5cccc(C)c5C)CC4)c3n2)cc1,-5,6,-6,7,-2,3
CCC(C)(C)NC(=O)CN(CC1CCCO1)C(=O)CCC(=O)Nc1nccs1 (stereo not drawn),22,1,0,8,47*,-1
COc1ccc(C(=O)OCCc2ccc(O)cc2)cc1,1,0,-2,-5,0,-2
Nc1ccc2nc(-c3ccc(Cl)cc3)[nH]c2c1,-10,2,-35,47,-36,-2
O=C(O)[C@@H]1[C@H]2C[C@H]3c4[nH]c5ccccc5c4CCN3C[C@@H]2CC[C@@H]1O,-9,60*,21,x,25,-2
Cc1ccc([N+](=O)[O-])cc1N=Nc1c(-c2ccc([N+](=O)[O-])cc2)[nH]n(C(N)=S)c1=O,63*,27,21,22,18,9
COc1cccc(Cn2c(N)c(C#N)c3nc4ccccc4nc32)c1OC,6,9,40,10,40*,2
CCCc1c(C(=O)N/N=C/C2CC=CCC2)nnn1-c1nonc1N (stereo not drawn),x,-1,-1,x,-2,5
O=C(O)c1cccc(Nc2nc(-c3ccc([N+](=O)[O-])cc3)nc3ccccc23)c1,41,52*,-10,2,-1,13
CCn1ncc(Cl)c1C(=O)NC(C)c1ccccc1 (stereo not drawn),0,0,2,5,-2,1
O=C(CSc1nc2nn(-c3ccccc3)c(=O)c-2c2n1CCCCC2)c1ccc(O)c(O)c1,49,68*,2,x,3,3
O=C(Nc1ccccc1F)c1ccc2ncsc2c1,5,0,-1,11,1,-2
CC1=CC(C)C(=O)N(C)C(C)=C1 (stereo not drawn),x,-1,0,x,-1,1
Cc1c(Cc2ccccc2)sc(NC(=O)/C=C/c2cccc3ccccc23)c1C(N)=O,-10,1,-10,19,-5,3
O=C(CSc1ccsc1[N+](=O)[O-])NCCc1ccc(Cl)cc1,33,10,-1,20,-5,5
CCC(SC1=N/C(=C/c2ccccc2OC)C(=O)N1c1ccccc1)C(=O)Nc1cc(C)on1 (stereo not drawn),-6,2,-7,-13,-6,0
CC(C)C(=O)Nc1ccc(Cl)cc1-c1nc2ccccc2[nH]c1=O,-8,-2,1,14,-9,1
Cc1ccc(NC(=S)Nc2cccc3cnccc23)cc1,-12,3,-13,100*,-4,0
CC(=O)Nc1cccc(/C(C)=N/Nc2ccc(S(=O)(=O)Nc3ccccc3C(=O)O)cc2[N+](=O)[O-])c1,0,5,-28,x,26,2
Cc1c(C)c2ccc(OCC(=O)Nc3ccccn3)cc2oc1=O,6,0,-1,-6,55*,0
CON(C)C(=O)CC1(CN(Cc2ccccc2)C(=O)OC(C)(C)C)CCCCC1,-6,2,5,x,6,3
OCCCNc1ncnc2c1ncn2[C@H]1CN(Cc2ccc3c(c2)OCO3)C[C@@H](CO)O1,x,-1,3,x,-2,-3
